# Tested on: Fibroblast
# Assay: Multiplex assay against human fibroblast
# Type: toxicity, cell-based
# Outline: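 Tubulin, mitochondrial-mass and membrane-permeability phenotypes are per cents of healthy-nucleus cells. Cells were gated by CellPathfinder machine learning into Hoechst high-intensity objects or normal cells, normal cells into healthy, pyknosed or fragmented nuclei, and pyknosed cells into mitotic or apoptotic. Before that, live cells stained at seeding with Hoechst33342, BioTracker Green Microtubule Cytoskeleton Dye, MitoTracker Red and Annexin V Alexa Fluor 680 were imaged on a CQ1 microscope at 37°C and 5% CO2 after compound addition.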
# [1] = 12 h, 1 µM, compound concentration 1 uM, replicate 1
# [2] = 12 h, 1 µM, compound concentration 1 uM, replicate 2
# [3] = 12 h, 10 µM, compound concentration 10 uM, replicate 1
# [4] = 12 h, 10 µM, compound concentration 10 uM, replicate 2
# [5] = 24 h, 1 µM, compound concentration 1 uM, replicate 1
# [6] = 24 h, 1 µM, compound concentration 1 uM, replicate 2
# [7] = 24 h, 10 µM, compound concentration 10 uM, replicate 1
# [8] = 24 h, 10 µM, compound concentration 10 uM, replicate 2
# [9] = 48 h, 1 µM, compound concentration 1 uM, replicate 1
# [10] = 48 h, 1 µM, compound concentration 1 uM, replicate 2
# [11] = 48 h, 10 µM, compound concentration 10 uM, replicate 1
# [12] = 48 h, 10 µM, compound concentration 10 uM, replicate 2
structure (smiles),measurement,setting,value
CCc1ccc(OCc2ccccc2C(=O)Nc2ccc3nc(C)cc(N)c3c2)cc1.Cl,Population Apoptotic (%),[1],67%
same,Population Fragmented Nuclei (%),[1],31%
same,Population Healthy Nuclei (%),[1],33%
same,Population Hoechst High Intensity Objects (%),[1],11%
same,Population Membrane Permeable-Phenotype (%),[1],9%
same,Population Mitochondria Different-Phenotype (%),[1],44%
same,Population Mitotic Cells (%),[1],32%
same,Population Normal (%),[1],88%
same,Population Pyknosed Nuclei (%),[1],35%
same,Population Tubulin-Different-Phenotype (%),[1],63%
same,Total Cell Count,[1],177
same,Population Apoptotic (%),[2],71%
same,Population Fragmented Nuclei (%),[2],33%
same,Population Hoechst High Intensity Objects (%),[2],16%
same,Population Membrane Permeable-Phenotype (%),[2],28%
same,Population Mitochondria Different-Phenotype (%),[2],92%
same,Population Mitotic Cells (%),[2],28%
same,Population Normal (%),[2],84%
same,Population Pyknosed Nuclei (%),[2],33%
same,Population Tubulin-Different-Phenotype (%),[2],85%
same,Total Cell Count,[2],68
same,Population Apoptotic (%),[3],26%
same,Population Fragmented Nuclei (%),[3],15%
same,Population Healthy Nuclei (%),[3],18%
same,Population Hoechst High Intensity Objects (%),[3],22%
same,Population Membrane Permeable-Phenotype (%),[3],16%
same,Population Mitochondria Different-Phenotype (%),[3],55%
same,Population Mitotic Cells (%),[3],73%
same,Population Normal (%),[3],77%
same,Population Pyknosed Nuclei (%),[3],65%
same,Population Tubulin-Different-Phenotype (%),[3],88%
same,Total Cell Count,[3],125
same,Population Apoptotic (%),[4],76%
same,Population Fragmented Nuclei (%),[4],8%
same,Population Healthy Nuclei (%),[4],14%
same,Population Hoechst High Intensity Objects (%),[4],12%
same,Population Membrane Permeable-Phenotype (%),[4],100%
same,Population Mitochondria Different-Phenotype (%),[4],100%
same,Population Mitotic Cells (%),[4],23%
same,Population Normal (%),[4],87%
same,Population Pyknosed Nuclei (%),[4],77%
same,Population Tubulin-Different-Phenotype (%),[4],100%
same,Total Cell Count,[4],50
same,Population Apoptotic (%),[5],79%
same,Population Fragmented Nuclei (%),[5],32%
same,Population Healthy Nuclei (%),[5],22%
same,Population Hoechst High Intensity Objects (%),[5],13%
same,Population Membrane Permeable-Phenotype (%),[5],10%
same,Population Mitochondria Different-Phenotype (%),[5],60%
same,Population Mitotic Cells (%),[5],20%
same,Population Normal (%),[5],86%
same,Population Pyknosed Nuclei (%),[5],45%
same,Population Tubulin-Different-Phenotype (%),[5],86%
same,Total Cell Count,[5],158
same,Population Apoptotic (%),[6],83%
same,Population Fragmented Nuclei (%),[6],25%
same,Population Healthy Nuclei (%),[6],28%
same,Population Hoechst High Intensity Objects (%),[6],17%
same,Population Membrane Permeable-Phenotype (%),[6],27%
same,Population Mitochondria Different-Phenotype (%),[6],90%
same,Population Mitotic Cells (%),[6],16%
same,Population Normal (%),[6],82%
same,Population Pyknosed Nuclei (%),[6],46%
same,Population Tubulin-Different-Phenotype (%),[6],63%
same,Total Cell Count,[6],92
same,Population Apoptotic (%),[7],40%
same,Population Fragmented Nuclei (%),[7],25%
same,Population Healthy Nuclei (%),[7],48%
same,Population Hoechst High Intensity Objects (%),[7],50%
same,Population Membrane Permeable-Phenotype (%),[7],16%
same,Population Mitochondria Different-Phenotype (%),[7],37%
same,Population Mitotic Cells (%),[7],60%
same,Population Normal (%),[7],49%
same,Population Pyknosed Nuclei (%),[7],25%
same,Population Tubulin-Different-Phenotype (%),[7],97%
same,Total Cell Count,[7],155
same,Population Apoptotic (%),[8],70%
same,Population Fragmented Nuclei (%),[8],15%
same,Population Healthy Nuclei (%),[8],38%
same,Population Hoechst High Intensity Objects (%),[8],31%
same,Population Membrane Permeable-Phenotype (%),[8],47%
same,Population Mitochondria Different-Phenotype (%),[8],94%
same,Population Mitotic Cells (%),[8],30%
same,Population Normal (%),[8],68%
same,Population Pyknosed Nuclei (%),[8],45%
same,Population Tubulin-Different-Phenotype (%),[8],94%
same,Total Cell Count,[8],47
same,Population Apoptotic (%),[9],90%
same,Population Fragmented Nuclei (%),[9],46%
same,Population Healthy Nuclei (%),[9],20%
same,Population Hoechst High Intensity Objects (%),[9],20%
same,Population Membrane Permeable-Phenotype (%),[9],40%
same,Population Mitochondria Different-Phenotype (%),[9],32%
same,Population Mitotic Cells (%),[9],9%
same,Population Normal (%),[9],79%
same,Population Pyknosed Nuclei (%),[9],33%
same,Population Tubulin-Different-Phenotype (%),[9],72%
same,Total Cell Count,[9],157
same,Population Apoptotic (%),[10],84%
same,Population Fragmented Nuclei (%),[10],51%
same,Population Healthy Nuclei (%),[10],25%
same,Population Hoechst High Intensity Objects (%),[10],16%
same,Population Membrane Permeable-Phenotype (%),[10],30%
same,Population Mitochondria Different-Phenotype (%),[10],55%
same,Population Mitotic Cells (%),[10],15%
same,Population Normal (%),[10],83%
same,Population Pyknosed Nuclei (%),[10],23%
same,Population Tubulin-Different-Phenotype (%),[10],70%
same,Total Cell Count,[10],96
same,Population Fragmented Nuclei (%),[11],68%
same,Population Healthy Nuclei (%),[11],28%
same,Population Hoechst High Intensity Objects (%),[11],47%
same,Population Membrane Permeable-Phenotype (%),[11],4%
same,Population Mitochondria Different-Phenotype (%),[11],68%
same,Population Normal (%),[11],52%
same,Population Pyknosed Nuclei (%),[11],2%
same,Population Tubulin-Different-Phenotype (%),[11],86%
same,Total Cell Count,[11],146
same,Population Apoptotic (%),[12],100%
same,Population Fragmented Nuclei (%),[12],86%
same,Population Healthy Nuclei (%),[12],8%
same,Population Hoechst High Intensity Objects (%),[12],39%
same,Population Membrane Permeable-Phenotype (%),[12],0%
same,Population Mitochondria Different-Phenotype (%),[12],50%
same,Population Mitotic Cells (%),[12],0%
same,Population Normal (%),[12],60%
same,Population Pyknosed Nuclei (%),[12],4%
same,Population Tubulin-Different-Phenotype (%),[12],50%
same,Total Cell Count,[12],38

# Source: ChEMBL document CHEMBL4689842, “EUbOPEN Chemogenomics Library wave 1” (2021)
